This passage reports inhibition, ED50 and IC50 results from ChEMBL document CHEMBL1123632, “Cardiotonic agents. 7. Inhibition of separated forms of cyclic nucleotide phosphodiesterase from guinea pig cardiac muscle by 4,5-dihydro-6-[4-(1H-imidazol-1-yl)phenyl]-3(2H)-pyridazinones and related compounds. Structure-activity relationships and correlation with in vivo positive inotropic …” (J Med Chem, 1987).

Test [1] addresses T1, Phosphodiesterase 1 (Homo sapiens, UniProt P54750+Q01064+Q14123). As to the kind of experiment: Inhibition of cAMP PDE I enzyme in guinea pig at 1E-5M concentration. The class given is protein assay. Particulars: Cavia porcellus; target entry is the homologue from another species.
Test [2] deals with T2, cGMP-dependent 3',5'-cyclic phosphodiesterase (Homo sapiens, UniProt O00408). As to the kind of experiment: Inhibition of cAMP PDE II enzyme in guinea pig at 1E-5M concentration. Particulars: Cavia porcellus; target entry is the homologue from another species.
T2 sequence (O00408 whole entry): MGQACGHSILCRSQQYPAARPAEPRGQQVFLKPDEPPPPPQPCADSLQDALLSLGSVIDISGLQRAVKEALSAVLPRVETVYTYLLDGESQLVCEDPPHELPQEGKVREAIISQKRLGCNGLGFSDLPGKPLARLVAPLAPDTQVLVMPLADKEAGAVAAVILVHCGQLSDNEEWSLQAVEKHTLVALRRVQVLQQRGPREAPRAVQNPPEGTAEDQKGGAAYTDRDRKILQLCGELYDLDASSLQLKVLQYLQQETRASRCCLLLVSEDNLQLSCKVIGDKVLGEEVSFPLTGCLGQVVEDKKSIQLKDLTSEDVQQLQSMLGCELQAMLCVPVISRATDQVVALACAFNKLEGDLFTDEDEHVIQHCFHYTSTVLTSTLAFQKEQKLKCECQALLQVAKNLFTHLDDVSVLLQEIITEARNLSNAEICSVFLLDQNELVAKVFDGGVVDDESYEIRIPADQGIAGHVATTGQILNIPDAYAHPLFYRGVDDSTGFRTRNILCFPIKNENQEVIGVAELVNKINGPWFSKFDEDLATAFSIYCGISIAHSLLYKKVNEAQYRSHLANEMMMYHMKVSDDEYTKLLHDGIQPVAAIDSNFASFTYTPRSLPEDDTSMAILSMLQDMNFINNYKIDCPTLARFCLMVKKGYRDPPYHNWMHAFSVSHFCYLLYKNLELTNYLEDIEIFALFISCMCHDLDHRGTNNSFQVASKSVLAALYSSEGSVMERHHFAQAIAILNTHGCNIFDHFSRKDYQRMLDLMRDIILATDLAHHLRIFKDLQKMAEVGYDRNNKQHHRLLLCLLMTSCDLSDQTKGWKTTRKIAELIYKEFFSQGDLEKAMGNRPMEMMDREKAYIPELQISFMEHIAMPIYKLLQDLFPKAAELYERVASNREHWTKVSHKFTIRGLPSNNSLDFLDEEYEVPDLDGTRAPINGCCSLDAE
Test [3] has as its target T2, cGMP-dependent 3',5'-cyclic phosphodiesterase. As to the kind of experiment: Inhibition of cGMP PDE II enzyme in guinea pig at 1E-5M concentration. Particulars: Cavia porcellus; target entry is the homologue from another species.
Test [4] concerns the target T3, Phosphodiesterase 3 (Homo sapiens, UniProt Q14432+Q13370). Description: Inhibition of cAMP PDE III enzyme in guinea pig at 1E-5M concentration. The class given is protein assay. Particulars: Cavia porcellus; target entry is the homologue from another species.
The target in test [5] is T1, Phosphodiesterase 1. As to the kind of experiment: Inhibition of cGMP PDE I enzyme in guinea pig at 1E-5M concentration. The settings on record: Cavia porcellus; target entry is the homologue from another species. It is filed as protein assay.
For test [6], the target named is T1, Phosphodiesterase 1. As to the kind of experiment: Inhibition of cAMP PDE I enzyme in guinea pig at 1E-4M concentration. The class given is protein assay. The settings on record: Cavia porcellus; target entry is the homologue from another species.
A further test is filed under the species Canis familiaris. Description: Effective dose required to increase myocardial contractility in dog. It is filed as functional. Particulars: Canis lupus familiaris, Myocardium. The essentials:
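Anesthetized mongrel dogs (either sex): pentobarbital 35 mg/kg iv, then 5 mg kg⁻¹ h⁻¹ infusion. After 30-min control, compound in saline or dilute HCl/NaOH diluted with saline given iv over 1 min, cumulative half-log doses (typically four to six), 10–30 min apart.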

The target of test [7] is T2, cGMP-dependent 3',5'-cyclic phosphodiesterase. Description: Inhibition of cGMP PDE II enzyme in guinea pig at 1E-4M concentration. Particulars: Cavia porcellus; target entry is the homologue from another species.
Test [8] concerns the target T3, Phosphodiesterase 3. As to the kind of experiment: Inhibition of cAMP PDE III enzyme in guinea pig at 1E-4M concentration. It is filed as protein assay. Particulars: Cavia porcellus; target entry is the homologue from another species.
For test [9], the target named is T1, Phosphodiesterase 1. Description: Inhibition of cGMP PDE I enzyme in guinea pig at 1E-4M concentration. It is filed as protein assay. The settings on record: Cavia porcellus; target entry is the homologue from another species.
The target in test [10] is T3, Phosphodiesterase 3. Description: Inhibitory concentration against cAMP PDE III enzyme in guinea pig. The class given is protein assay, Cavia porcellus. Particulars: target entry is the homologue from another species.
The target in test [11] is T2, cGMP-dependent 3',5'-cyclic phosphodiesterase. As to the kind of experiment: Inhibitory concentration against cGMP PDE II enzyme in guinea pig. Details: species or system Cavia porcellus. Particulars: target entry is the homologue from another species.
Test [12] shares this target. As to the kind of experiment: Inhibitory concentration against cAMP PDE II enzyme in guinea pig. Also on record: species or system Cavia porcellus. The settings on record: target entry is the homologue from another species.

Regarding `CSc1nccn1-c1ccc(C2=NNC(=O)CC2)cc1`, the inhibition (as a rule, how much of the control response was suppressed) on Phosphodiesterase 1 [1] was found to be 7%; in test [2] it was 10%; in test [3], 12%; at Phosphodiesterase 3 [4], 57%; on Phosphodiesterase 1 [5] it was 13%.
For `Cc1csc(Nc2ccc(C3=NNC(=O)CC3)cc2)n1` the same measures were 7%, 23%, 23%, 58% and 2%.
For `CC1(C)CC(=O)NN=C1c1ccc(-n2ccnc2)cc1` the same measures were 2%, 17%, 6%, 47% and 5%.
The corresponding values for `O=C1CCC(c2ccc(-n3cnnc3)cc2)=NN1` are 29%, 25%, 21%, 70% and 20%.
On to `CC(=O)OCCN1N=C(c2ccc(-n3ccnc3)cc2)CCC1=O`, for which the inhibition against Phosphodiesterase 1 [1] worked out at 1%; in test [2], 23%; in test [3], 11%; against Phosphodiesterase 3 [4] it was 16%; against Phosphodiesterase 1 [5], 5%.
Consider `NC(=O)c1cc(-c2ccc(-n3ccnc3)cc2)nnc1O`, for which the inhibition turned out to be 11% against Phosphodiesterase 1 [1]; 18% in test [2]; 15% in test [3]; 24% on Phosphodiesterase 3 [4]; 16% against Phosphodiesterase 1 [5].
For `O=C1CCC(c2ccc(NC3=NCCN3)cc2)=NN1` the same measures were 33%, 28%, 16%, 58% and 33%.
For `O=C1CCC(c2ccc(-n3cccc3)cc2)=NN1` the same measures were 0%, 20%, 21%, 68% and 13%.
Take `Cc1cc(O)nnc1-c1ccc(-n2ccnc2)cc1`: the inhibition against Phosphodiesterase 1 [1] is 0%; in test [2], 4%; at Phosphodiesterase 1 [6], 24%; in test [7], 39%; against Phosphodiesterase 3 [8], 64%; against Phosphodiesterase 1 [9], 14%. Besides, the inhibition in test [3] was 8%; against Phosphodiesterase 3 [4] it was 26%; against Phosphodiesterase 1 [5], 4%. The 50% effective dose (ED50) (commonly the midpoint of the dose-response relation) in the test listed under Canis familiaris was found to be 1.1 mg/kg. Besides, the IC50 – broadly, the concentration needed to halve the response being measured – against Phosphodiesterase 3 [10] was found to be 50 µM.
As to `O=C1CCC(c2ccc(-n3cnc(CO)c3)cc2)=NN1`, the inhibition against Phosphodiesterase 1 [1] was 1%; in test [2] it was 6%; against Phosphodiesterase 1 [6], 9%; in [7], 23%; against Phosphodiesterase 3 [8] it was 68%; against Phosphodiesterase 1 [9] it was 9%. The inhibition in [3] was found to be 5%; against Phosphodiesterase 3 [4], 59%. In the test filed under Canis familiaris, this molecule returned a median effective dose (ED50) of 0.034 mg/kg. The half-maximal inhibitory concentration (IC50) in test [11] is 350 µM; at Phosphodiesterase 3 [10] it was 4.1 µM; in test [12], 480 µM.
On to `NNC(=O)c1cc(-c2ccc(-n3ccnc3)cc2)nnc1O`, for which the inhibition on Phosphodiesterase 1 [1] is 6%; in [2], 20%; in test [3], 12%; on Phosphodiesterase 3 [4], 21%; against Phosphodiesterase 1 [5] it was 4%.
Regarding `Cc1cc(=O)[nH]nc1-c1ccc(-n2ccnc2)cc1`, the IC50 in test [11] turned out to be 170 µM; in test [12] it was 210 µM.
With `Cn1nc(-c2ccc(-n3ccnc3)cc2)ccc1=O`, the inhibition at Phosphodiesterase 1 [1] was 1%; in [2] it was 16%; in [3] it was 12%; against Phosphodiesterase 3 [4], 20%; at Phosphodiesterase 1 [5], 9%.
For `CC1(C)CC(c2ccc(-n3ccnc3)cc2)=NNC1=O` the same measures were 7%, 22%, 13%, 27% and 2%.
For `O=C1CCC(c2ccc(NC3=NCCS3)cc2)=NN1` the same measures were 18%, 31%, 33%, 58% and 20%.
Take `Cc1[nH]c(=O)c(C#N)cc1-c1ccncc1` [MILRINONE]: the ED50 in the test listed under Canis familiaris is 0.037 mg/kg.
With `Oc1ccc(-c2ccc(-n3cnc4c3CCCC4)cc2)nn1`, the inhibition at Phosphodiesterase 1 [1] came to 30%; on Phosphodiesterase 1 [6] it was 52%; on Phosphodiesterase 1 [9], 56%; on Phosphodiesterase 1 [5], 27%.
As for `O=C1NN=C(c2ccc(-n3ccnc3)cc2)C2CCCCC12` (stereo not drawn), the inhibition stood at 1% against Phosphodiesterase 1 [1]; 14% in [2]; 22% on Phosphodiesterase 1 [6]; 44% in test [7]; 34% at Phosphodiesterase 3 [8]; 16% on Phosphodiesterase 1 [9]. Further, the inhibition turned out to be 8% in test [3], 8% against Phosphodiesterase 3 [4] and 2% against Phosphodiesterase 1 [5]. This molecule returned a median effective dose (ED50) in the test filed under Canis familiaris of 1 mg/kg. Also, the IC50 was 130 µM in test [11], 220 µM at Phosphodiesterase 3 [10] and 150 µM in [12].
In the case of `O=C1CCC(c2ccc(-c3nn[nH]n3)cc2)=NN1`, the inhibition against Phosphodiesterase 1 [1] was 21%; in [2], 37%; in test [3], 29%; at Phosphodiesterase 3 [4] it was 86%; against Phosphodiesterase 1 [5] it was 20%.
For the molecule `O=C1CCC(c2ccc(-n3cnc4c3CCCC4)cc2)=NN1`, the inhibition came to 8% on Phosphodiesterase 1 [1]; 20% in test [2]; 38% at Phosphodiesterase 1 [6]; 69% in test [7]; 87% on Phosphodiesterase 3 [8]; 37% against Phosphodiesterase 1 [9]. The inhibition in test [3] was determined as 22%; against Phosphodiesterase 3 [4], 60%; against Phosphodiesterase 1 [5], 7%. In addition, in the test listed under Canis familiaris, the ED50 was 0.064 mg/kg. The IC50 in test [11] was 39 µM; against Phosphodiesterase 3 [10] it was 1.1 µM; in [12], 49 µM.
As to `CCc1nc(C)cn1-c1ccc(C2=NNC(=O)CC2)cc1`, the inhibition against Phosphodiesterase 1 [1] was determined as 9%; in test [2], 14%; against Phosphodiesterase 1 [6], 51%; in [7], 44%; at Phosphodiesterase 3 [8], 76%; against Phosphodiesterase 1 [9], 53%. Besides, the figures for the inhibition (in test [3]; at Phosphodiesterase 3 [4]; against Phosphodiesterase 1 [5]) were 9%, 59% and 7%, respectively. It took a dose of 0.1 mg/kg to reach the 50% effect level in the test listed under Canis familiaris (ED50). The results for the IC50 (in test [11]; at Phosphodiesterase 3 [10]; in [12]) were 92 µM, 3.5 µM and 170 µM, respectively.
As to `CCc1nc(C)c(Br)n1-c1ccc(-c2ccc(O)nn2)cc1`, the inhibition came out at 20% against Phosphodiesterase 1 [1] and 64% on Phosphodiesterase 1 [6].
On to `Oc1ccc(-c2ccc(-c3ncc[nH]3)cc2)nn1`, for which the inhibition against Phosphodiesterase 1 [1] turned out to be 8%; in test [2] it was 10%; at Phosphodiesterase 1 [6], 18%; in test [7] it was 41%; against Phosphodiesterase 3 [8] it was 69%; against Phosphodiesterase 1 [9], 23%. Moreover, the inhibition stood at 7% in [3], 51% against Phosphodiesterase 3 [4] and 10% on Phosphodiesterase 1 [5]. Also, the ED50 in the test filed under Canis familiaris was determined as 0.017 mg/kg. Besides, the results for the IC50 (in test [11]; against Phosphodiesterase 3 [10]; in test [12]) were 180 µM, 12 µM and 190 µM, respectively.
With `O=C1CCC(c2ccc(-n3cccn3)cc2)=NN1`, the inhibition at Phosphodiesterase 1 [1] amounted to 12%; in test [2], 27%; in test [3], 27%; against Phosphodiesterase 1 [5], 15%.
